# Measured values from different studies.
# Protocols differ between the studies behind these lines.
# Cell line: DU-145
# Observed: cell growth or viability
Compound,test,setting,GI50 [µM]
CCOc1c(OC)cc(CN2CCc3cc(O)c(OC)cc3C2)cc1OC,WST-1,96 h,0.3
COc1cc2c(cc1O)CCN(S(=O)(=O)c1ccccc1OC)C2,WST-1,96 h,> 100
COc1ccc(C(=O)/C=C/c2cccc(Cl)c2Cl)cc1S(N)(=O)=O,SRB,48 h,2.9
Cc1cc(C)n(C(=S)[S][Au][PH](CCCCCC[PH]([Au][S]C(=S)n2nc(C)cc2C)(c2ccccc2)c2ccccc2)(c2ccccc2)c2ccccc2)n1,,,0.633
COc1cc(-c2ccc(-c3ccc(C(=N)N)nc3)s2)cc(OC)c1OC,,,3.45
CCOc1c(OC)cc(CN2CCc3cc(OS(N)(=O)=O)c(OC)cc3C2)cc1OC,WST-1,96 h,0.1
COc1cc2c(cc1O)CCN(Cc1ccc(OC)c(OC)c1OC)C2,WST-1,96 h,> 100
CCc1cc(CN2CCc3cc(O)c(OC)cc3C2)cc(CC)c1CC,WST-1,96 h,63
COc1cc2c(cc1O)CCN(Cc1cc(OC)c(OC)c(OC)c1)C2,WST-1,96 h,0.65
COc1ccc(C(=O)/C=C/c2ccc(Cl)c(Cl)c2)cc1S(N)(=O)=O,SRB,48 h,3.5
COc1ccc(-c2ccc(-c3ccc(C(=N)N)nc3)s2)cc1Cl,,,1.77
COc1ccc(C(=O)/C=C/c2ccccc2Br)cc1S(N)(=O)=O,SRB,48 h,3.3
CCOc1cc(CN2CCc3cc(OS(N)(=O)=O)c(OC)cc3C2)cc(OCC)c1OCC,WST-1,96 h,8.5
COc1ccc(C(=O)/C=C/c2cccc(Cl)c2)cc1S(N)(=O)=O,SRB,48 h,3.6
CC(=O)O[C@H]1C(=O)[C@@]2(C)[C@H]([C@H](OC(=O)c3ccccc3)[C@]3(O)C[C@H](OC(=O)[C@H](O)[C@@H](NC(=O)c4ccccc4)c4ccccc4)C(C)=C1C3(C)C)[C@]1(OC(C)=O)CO[C@@H]1C[C@@H]2O,WST-1,96 h,0.004
COc1ccc(C(=O)/C=C/c2cccnc2)cc1S(N)(=O)=O,SRB,48 h,11.2
COc1cc2c(cc1OS(N)(=O)=O)CCN(Cc1ccc(OC)c(OC)c1OC)C2,WST-1,96 h,17
COc1ccccc1/C=C/C(=O)c1ccc(OC)c(S(N)(=O)=O)c1,SRB,48 h,3.2
COc1cc2c(cc1O)CCN(Cc1cccc(NS(C)(=O)=O)c1)C2,WST-1,96 h,> 100
